Test results: ChEMBL document CHEMBL1147364, “An antifungal bibenzyl from the New Zealand liverwort, Plagiochila stephensoniana. Bioactivity-directed isolation, synthesis, and analysis” (J Nat Prod, 1993)
Values after ≈ are worked out from the molar mass of the structure shown. Active and inactive are the calls of the source. No cut-off for these calls is given here.

How the values were obtained:
Bacillus subtilis [1] = experiment: Antibacterial activity against Bacillus subtilis at 60 ug/disk by disk diffusion assay; assay type: functional; conditions: for zone of inhibition at 60 µg/disc: read-out: IZ
How it was run: (§1)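 Sample solution dried onto 6-mm filter paper disks at the stated loading. Disks placed on agar plates seeded with the test organism, then incubated. Read-out is the width of the inhibition zone around the disk, in mm.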

[2] = test system: Trichophyton mentagrophytes; experiment: Antifungal activity against Trichophyton mentagrophytes 10100 at 300 ug/disk by disk diffusion assay; assay type: functional; conditions: for zone of inhibition at 300 µg/disc: read-out: IZ; how it was run: as §1
Amorphotheca resinae [3] = experiment: Antifungal activity against Cladosporium resinae 10100 at 300 ug/disk by disk diffusion assay; assay type: functional, organism-based; how it was run: as §1
Candida albicans [4] = experiment: Antifungal activity against Candida albicans 10261 at 60 ug/disk by disk diffusion assay; assay type: functional; conditions: for zone of inhibition at 60 µg/disc: read-out: IZ; how it was run: as §1
Bacillus subtilis [5] = experiment: Antibacterial activity against Bacillus subtilis at 300 ug/disk by disk diffusion assay; assay type: functional; conditions: for zone of inhibition at 300 µg/disc: read-out: IZ; how it was run: as §1
Candida albicans [6] = experiment: Antifungal activity against Candida albicans 10261 at 300 ug/disk by disk diffusion assay; assay type: functional; conditions: for zone of inhibition at 300 µg/disc: read-out: IZ; how it was run: as §1
[7] = Cytotoxicity against african green monkey BSC cells at 60 ug/mL after 24 hrs; assay type: cell-based; conditions: chlorocebus aethiops
How it was run: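 Sample on 6-mm filter paper disks placed directly on BSC-1 monkey kidney cells, incubated 24 h, examined by inverted microscope. Cytotoxic zone scored as +, ++, +++ or whole well.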

Amorphotheca resinae [8] = experiment: Antifungal activity against Cladosporium resinae 10100 at 60 ug/disk by disk diffusion assay; assay type: functional; conditions: for zone of inhibition at 60 µg/disc: read-out: IZ; how it was run: as §1
[9] = test system: Trichophyton mentagrophytes; experiment: Antifungal activity against Trichophyton mentagrophytes 10100 at 60 ug/disk by disk diffusion assay; assay type: functional; conditions: for zone of inhibition at 60 µg/disc: read-out: IZ; how it was run: as §1
Escherichia coli [10] = experiment: Antibacterial activity against Escherichia coli at 60 ug/disk by disk diffusion assay; assay type: functional, organism-based; how it was run: as §1
Human alphaherpesvirus 1 = experiment: Antiviral activity against Herpes simplex virus type 1 ATCC VR 733 infected in african green monkey BSC cells assessed as inhibition of virus-induced cytopathic effect; assay type: functional, organism-based
How it was run: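 Sample dried onto 6-mm filter paper disks placed directly on BSC-1 (African green monkey kidney) cell monolayers, which were infected with HSV type 1 (ATCC VR 733). After 24 h incubation, examined by inverted microscope. Zone of viral and/or cytotoxic inhibition around the disk recorded.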

Bacillus subtilis [11] = experiment: Antibacterial activity against Bacillus subtilis at 2.4 ug/disk by disk diffusion assay; assay type: functional, organism-based; how it was run: as §1
[12] = test system: Trichophyton mentagrophytes; experiment: Antifungal activity against Trichophyton mentagrophytes 10100 by tube assay method; assay type: functional
How it was run: (§2)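 MIC by standard tube dilution assay. Minimum fungicidal concentration is also reported in µg/ml.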

Candida albicans [13] = experiment: Antifungal activity against Candida albicans 10261 at 2.4 ug/disk by disk diffusion assay; assay type: functional, organism-based; how it was run: as §1
Postia placenta = experiment: Antifungal activity against Poria placenta; assay type: functional, organism-based; conditions: Rhodonia placenta
Poliovirus 1 = experiment: Antiviral activity against Poliovirus type 1 infected in african green monkey BSC cells assessed as inhibition of virus-induced cytopathic effect; assay type: functional, organism-based
How it was run: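 Sample is dried onto 6-mm filter-paper disks and placed directly on BSC-1 (African green monkey kidney) cell monolayers. Cells are infected with Polio Type I (Pfizer vaccine strain) and incubated 24 h. Wells are examined by inverted microscope for a zone of viral and/or cytotoxic inhibition around the disk. Cytotoxicity is scored as zone size (+, ++, +++, whole well).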

[14] = test system: Trichophyton mentagrophytes; experiment: Antifungal activity against Trichophyton mentagrophytes 10100 at 2.4 ug/disk by disk diffusion assay; assay type: functional; conditions: for zone of inhibition at 2.4 µg/disc: read-out: IZ; how it was run: as §1
P388 = experiment: Cytotoxicity against mouse P388 cells after 72 hrs by MTT assay; assay type: functional, cell-based; conditions: P388, 72 h
How it was run: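 P-388 murine leukemia cells incubated 72 h with a 2-fold dilution series of sample. Growth read by MTT tetrazolium staining absorbance. IC50 (µg/ml) is the concentration reducing growth to 50% of a solvent control.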

Pseudomonas aeruginosa = experiment: […] aeruginosa at 60 ug/disk by disk diffusion assay; assay type: functional, organism-based; how it was run: as §1
Gloeophyllum trabeum = experiment: Antifungal activity against Gloeophyllum trabeum; assay type: functional, organism-based
Candida albicans [15] = experiment: Antifungal activity against Candida albicans 10261 by tube assay method; assay type: functional; how it was run: as §2
Bacillus subtilis [16] = experiment: Antibacterial activity against Bacillus subtilis at 12 ug/disk by disk diffusion assay; assay type: functional; conditions: read-out: IZ; how it was run: as §1
[17] = test system: Trichophyton mentagrophytes; experiment: Antifungal activity against Trichophyton mentagrophytes 10100 at 12 ug/disk by disk diffusion assay; assay type: functional; conditions: read-out: IZ; how it was run: as §1
Candida albicans [18] = experiment: Antifungal activity against Candida albicans 10261 at 12 ug/disk by disk diffusion assay; assay type: functional; conditions: for zone of inhibition at 12 µg/disc: read-out: IZ; how it was run: as §1
Escherichia coli [19] = experiment: Antibacterial activity against Escherichia coli at 10 ug/disk by disk diffusion assay; assay type: functional, organism-based
How it was run: (§3)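 Sample solution dried onto 6-mm filter-paper disks, which are laid on seeded agar Petri dishes and incubated.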

Bacillus subtilis [20] = experiment: Antibacterial activity against Bacillus subtilis at 30 ug/disk by disk diffusion assay; assay type: functional; conditions: read-out: IZ; how it was run: as §1
[21] = test system: Trichophyton mentagrophytes; experiment: Antifungal activity against Trichophyton mentagrophytes 10100 at 100 units/disk by disk diffusion assay; assay type: functional, organism-based; how it was run: as §3
Amorphotheca resinae [22] = experiment: Antifungal activity against Cladosporium resinae 10100 at 100 units/disk by disk diffusion assay; assay type: functional, organism-based; how it was run: as §3

| Molecule | Activity (Bacillus subtilis [1]) | Activity [2] | Activity (Amorphotheca resinae [3]) | Activity (Candida albicans [4]) | Activity (Bacillus subtilis [5]) | Activity (Candida albicans [6]) | Activity [7] | Activity (Amorphotheca resinae [8]) | Activity [9] | Activity (Escherichia coli [10]) | MFC [12] [µg/mL] | MIC [12] [µg/mL] | IC50 (P388) [µg/mL] | zone of inhibition at 60 µg/disc [9] [mm] | MFC (Candida albicans [15]) [µg/mL] | MIC (Candida albicans [15]) [µg/mL] | further results |
| --- | --- | --- | --- | --- | --- | --- | --- | --- | --- | --- | --- | --- | --- | --- | --- | --- | --- |
| COc1cccc(/C=C/c2ccc(O[Si](C)(C)C(C)(C)C)cc2)c1 | inactive | inactive | inactive | inactive | inactive | inactive | Not Active | inactive | inactive | inactive | – | – | – | – | – | – | – |
| C(=C\c1ccccc1)/c1ccccc1 | inactive | inactive | inactive | inactive | inactive | inactive | – | inactive | inactive | inactive | – | – | – | – | – | – | – |
| COc1cccc(CCc2ccc(O)cc2)c1 | – | – | – | – | – | – | – | – | – | inactive | 62.5 (≈ 274 µM) | 62.5 (≈ 274 µM) | > 25 | 7 | 125 (≈ 548 µM) | 125 (≈ 548 µM) | Activity (Human alphaherpesvirus 1): inactive; Activity (Bacillus subtilis [11]): inactive; zone of inhibition at 60 µg/disc (Bacillus subtilis [1]): 5 mm; Activity (Candida albicans [13]): inactive; zone of inhibition at 300 µg/disc [2]: 7 mm; IC50 (Postia placenta): 11 µg/mL (≈ 48.2 µM); zone of inhibition at 60 µg/disc (Candida albicans [4]): 10 mm; zone of inhibition at 300 µg/disc (Bacillus subtilis [5]): 5 mm; Activity (Poliovirus 1): inactive; zone of inhibition at 300 µg/disc (Candida albicans [6]): 10 mm; Activity [14]: inactive; Activity (Pseudomonas aeruginosa): inactive; zone of inhibition at 60 µg/disc (Amorphotheca resinae [8]): 2 mm; IC50 (Gloeophyllum trabeum): 87 µg/mL (≈ 381 µM); zone of inhibition at 12 µg/disc (Bacillus subtilis [16]): 3 mm; zone of inhibition at 12 µg/disc [17]: 7 mm; zone of inhibition at 12 µg/disc (Candida albicans [18]): 2 mm |
| GENTAMICIN | – | – | – | – | – | – | – | – | – | – | – | – | – | – | – | – | inhibition zone (IZ) (Escherichia coli [19]): 8 mm |
| COc1cccc(/C=C/c2ccc(O)cc2)c1 [(E)-5-METHOXY-4'-STILBENOL] | – | – | – | – | – | – | – | – | – | inactive | 31.2 (≈ 138 µM) | 31.2 (≈ 138 µM) | 9.9 (≈ 43.8 µM) | 6 | 125 (≈ 552 µM) | 31.2 (≈ 138 µM) | Activity (Bacillus subtilis [11]): inactive; zone of inhibition at 60 µg/disc (Bacillus subtilis [1]): 4 mm; Activity (Candida albicans [13]): inactive; zone of inhibition at 300 µg/disc [2]: 10 mm; zone of inhibition at 60 µg/disc (Candida albicans [4]): 2 mm; zone of inhibition at 300 µg/disc (Bacillus subtilis [5]): 6 mm; zone of inhibition at 300 µg/disc (Candida albicans [6]): 7 mm; zone of inhibition at 2.4 µg/disc [14]: 2 mm; zone of inhibition at 60 µg/disc (Amorphotheca resinae [8]): 2 mm; zone of inhibition at 12 µg/disc (Bacillus subtilis [16]): 2 mm; zone of inhibition at 12 µg/disc [17]: 8 mm; Activity (Candida albicans [18]): inactive |
| CO[C@@]12[C@H](COC(N)=O)C3=C(C(=O)C(C)=C(N)C3=O)N1C[C@@H]1N[C@@H]12 [MITOMYCIN] | – | – | – | – | – | – | – | – | – | – | – | – | 0.02 (≈ 0.0598 µM) | – | – | – | – |
| COc1cccc(CCc2ccc(O[Si](C)(C)C(C)(C)C)cc2)c1 | inactive | inactive | inactive | inactive | inactive | inactive | Not Active | inactive | inactive | inactive | > 1000 | > 1000 | > 25 | – | > 1000 | > 1000 | – |
| COc1cccc(/C=C\c2ccc(O)cc2)c1 | – | – | – | – | – | – | – | – | – | – | 15.6 (≈ 69 µM) | 12.6 (≈ 55.8 µM) | 16.3 (≈ 72 µM) | 10 | 62.5 (≈ 276 µM) | 31.2 (≈ 138 µM) | Activity (Bacillus subtilis [11]): inactive; zone of inhibition at 60 µg/disc (Bacillus subtilis [1]): 9 mm; Activity (Candida albicans [13]): inactive; zone of inhibition at 300 µg/disc [2]: 10 mm; zone of inhibition at 60 µg/disc (Candida albicans [4]): 7 mm; zone of inhibition at 300 µg/disc (Bacillus subtilis [5]): 9 mm; zone of inhibition at 300 µg/disc (Candida albicans [6]): 7 mm; zone of inhibition at 2.4 µg/disc [14]: 5 mm; zone of inhibition at 60 µg/disc (Amorphotheca resinae [8]): 3 mm; zone of inhibition at 12 µg/disc (Bacillus subtilis [16]): 4 mm; zone of inhibition at 12 µg/disc [17]: 7 mm; zone of inhibition at 12 µg/disc (Candida albicans [18]): 2 mm |
| COc1ccc(CCc2cccc(OC)c2)cc1 | inactive | inactive | – | inactive | inactive | inactive | Not Active | inactive | inactive | inactive | – | – | – | – | – | – | – |
| O=C(N[C@H](CO)[C@H](O)c1ccc([N+](=O)[O-])cc1)C(Cl)Cl [CHLORAMPHENICOL] | – | – | – | – | – | – | – | – | – | – | – | – | – | – | – | – | zone of inhibition at 30 µg/disc (Bacillus subtilis [20]): 12 mm |
| Cc1cccc(O)c1 [METACRESOL] | inactive | inactive | – | inactive | inactive | inactive | Not Active | inactive | – | inactive | – | – | – | 2 | – | – | – |
| COc1cccc(/C=C\c2ccc(O[Si](C)(C)C(C)(C)C)cc2)c1 | inactive | inactive | inactive | inactive | inactive | inactive | Not Active | inactive | inactive | inactive | – | – | – | – | – | – | – |
| NYSTATIN | – | – | – | – | – | – | – | – | – | – | 62.5 | 62.5 | – | – | 31.2 | 31.2 | inhibition zone (IZ) [21]: 8 mm; inhibition zone (IZ) (Amorphotheca resinae [22]): 10 mm |
